Data taken from ChEMBL document CHEMBL1154278, “Cassiarins C-E, antiplasmodial alkaloids from the flowers of Cassia siamea” (J Nat Prod, 2009).

What was measured:
Plasmodium falciparum = test: Antimalarial activity against Plasmodium falciparum 3D7 by Giemsa staining; type: functional, organism-based
Outline: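 P. falciparum 3D7 clone grown in human erythrocyte culture (Trager–Jensen) in 24-well plates. Compounds dissolved in DMSO (final <0.5%) and diluted in RPMI 1640 with 10% human plasma, 25 mM HEPES and 25 mM NaHCO₃ to final 10, 1, 0.1, 0.01, 0.001 µg/mL. Growth read from MeOH-fixed, Giemsa-stained smears; IC50 = 50% growth inhibition versus untreated control.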

HL-60 (Homo sapiens) = test: Cytotoxicity against human HL-60 cells

Structure (SMILES)	IC50 (Plasmodium falciparum)	IC50 (HL-60 (Homo sapiens))
Cc1cc2cc(=O)cc3oc(C)cc(o1)c23 [ANHYDROBARAKOL]	4.7 µM	> 100 µM
Cc1cc2c3c(cc(=O)cc-3o1)CC(C)O2 (configuration not stated)	2.3 µM	> 100 µM
CC(=O)Cc1cc(O)cc2oc(C)cc(=O)c12	8.6 µM	> 100 µM

Further lines, with some results ahead:

IC50 (Plasmodium falciparum)	Structure (SMILES)	IC50 (HL-60 (Homo sapiens))
24.2 µM	Cc1cc2cc(O)cc3c2c(n1)CC(C)O3 (configuration not stated) [CASSIARIN C]	> 100 µM
7.3 µM	Cc1cc2cc(O)cc3c2c(n1)C=C(CC1(C)Cc2nc(C)cc4cc(O)cc(c24)O1)O3 (configuration not stated) [CASSIARIN E]	> 100 µM
3.6 µM	CC(=O)Cc1cc(O)cc2oc(CC3(C)Cc4nc(C)cc5cc(O)cc(c45)O3)cc(=O)c12 (configuration not stated) [CASSIARIN D]	> 100 µM
